From ChEMBL document CHEMBL1158601, “Discovery of a novel series of CXCR3 antagonists” (Bioorg Med Chem Lett, 2010) come the findings set out here.

Series [1] is described as follows: Aqueous solubility at pH 7.4. Format: physicochemical. The note with it: buffer. In a few lines: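 Aqueous solubility measured at pH 7.4.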
In series [2] the target is T1, C-X-C chemokine receptor type 5 (Homo sapiens) (UniProt P32302).
T1 sequence (whole entry): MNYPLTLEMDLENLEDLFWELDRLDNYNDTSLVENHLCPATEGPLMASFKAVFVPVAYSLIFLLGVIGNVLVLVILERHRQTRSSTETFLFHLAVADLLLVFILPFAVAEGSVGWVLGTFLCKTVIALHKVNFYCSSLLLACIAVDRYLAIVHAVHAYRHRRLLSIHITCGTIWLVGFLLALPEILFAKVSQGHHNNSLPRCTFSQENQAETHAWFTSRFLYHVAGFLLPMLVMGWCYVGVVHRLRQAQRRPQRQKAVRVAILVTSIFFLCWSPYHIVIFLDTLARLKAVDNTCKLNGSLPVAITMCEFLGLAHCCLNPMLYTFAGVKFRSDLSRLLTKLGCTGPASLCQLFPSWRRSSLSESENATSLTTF
In words: Antagonist activity at human CXCR5 expressed in mouse L1.2 cells assessed as inhibition of CXCL13-induced chemotaxis up to 10 uM after 4 hrs. The class given is functional, cell-based. In a few lines: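 Counter-screen chemotaxis: CXCR5-overexpressing L1.2 cells stimulated with CXCL13, test compounds up to 10 µM.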

The nature of series [3]: Intrinsic clearance in rat liver microsomes assessed per mg of protein. The class given is ADME, Microsome. The essentials: (§1)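 Intrinsic clearance from stability in human and rat liver microsomes, expressed as µL/min/mg protein.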
For orientation: Microsomes from liver hold many membrane-bound enzymes, among them those of drug oxidation.

Series [4] in a line: Intrinsic clearance in human liver microsomes assessed per mg of protein. The class given is ADME, Microsome. The essentials: as §1
Series [5] concerns the target T2, C-X-C chemokine receptor type 3 (Homo sapiens) (UniProt P49682).
T2 sequence (whole entry): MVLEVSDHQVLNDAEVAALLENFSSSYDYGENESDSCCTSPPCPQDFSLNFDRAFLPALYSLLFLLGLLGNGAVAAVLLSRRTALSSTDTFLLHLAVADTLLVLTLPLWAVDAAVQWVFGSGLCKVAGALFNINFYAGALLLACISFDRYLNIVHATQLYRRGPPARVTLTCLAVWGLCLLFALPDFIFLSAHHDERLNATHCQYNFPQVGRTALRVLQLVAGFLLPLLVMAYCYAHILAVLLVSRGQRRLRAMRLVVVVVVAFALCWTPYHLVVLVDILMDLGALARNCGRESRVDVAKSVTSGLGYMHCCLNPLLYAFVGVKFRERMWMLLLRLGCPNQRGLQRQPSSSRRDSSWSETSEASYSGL
The experiment in a line: Antagonist activity at human CXCR3 expressed in mouse L1.2 cells assessed as inhibition of ITAC-induced chemotaxis after 4 hrs. Format: functional, cell-based.

Series [6] is described as follows: Chemical stability at pH 1. The class given is physicochemical. The following applies: buffer.
Series [7] can be described thus: Lipophilicity, log P of the compound. The following applies: octanol/water. The class given is physicochemical.
A short description of series [8]: Apparent permeability across human Caco-2 cells. Format: ADME, cell-based. On the technique in general: Passage across Caco-2 layers is used to estimate intestinal permeability.
The target of series [9] is T2, C-X-C chemokine receptor type 3 (Homo sapiens). The experiment in a line: Antagonist activity at CXCR3 assessed as inhibition of IP10-induced GTPgammaS binding. Format: functional.
Series [10] deals with T3, C-X-C chemokine receptor type 3 (Homo sapiens, UniProt P49682).
T3 sequence (P49682 whole entry): T2 sequence (whole entry)
The experiment in a line: Displacement of labeled ITAC from CXCR3.

Series [11] concerns the target T2, C-X-C chemokine receptor type 3 (Homo sapiens). In words: Antagonist activity at CXCR3 assessed as inhibition of ITAC-induced GTPgammaS binding. Format: functional. (In general: Binding of GTPγS marks nucleotide exchange on a G protein.)
The nature of series [12]: Nephelometric kinetic solubility in PBS. Format: physicochemical.
The target in series [13] is T3, C-X-C chemokine receptor type 3. In words: Displacement of labeled IP10 from CXCR3.

Each structure is given as a SMILES string. ≈ marks a conversion by molar mass, not a printed value. Calls of active or inactive are those of the source. The calls are words filed in the database; no cut-off is given here.

In general, solubility refers to the concentration that dissolves in the medium under given conditions. In series [1], `COc1ccc(S(=O)(=O)N(Cc2ccc(C(=O)NCC3CC3)cc2)Cc2cccnc2)cc1` gave a solubility below 10 µM. Moreover, the outcome in [2] was inactive.

For orientation: microsomal CLint means a measure of how fast metabolising enzymes remove a compound, apart from limits set by blood flow. As for `N#Cc1ccc(S(=O)(=O)N(Cc2ccc(-c3nnn[nH]3)cc2)Cc2ccccc2F)cc1`, in series [1], the solubility is above 100 µM. The compound also returned a microsomal CLint in series [3] of 67 µL/min/mg. The result in series [2] was inactive.

As to `CCOc1ccc(S(=O)(=O)N(Cc2ccc(-c3nnn[nH]3)cc2)Cc2ccccn2)cc1`, in series [1], the solubility was above 100 µM. Besides, the result in [2] was inactive.

Consider `O=C(NCc1cccc(Cl)c1)c1ccc(CN(Cc2ccccc2)S(=O)(=O)c2ccc(Cl)cc2)cc1`, for which the solubility in series [1] is below 10 µM. In addition, the outcome in [2] was inactive.

Turning to `O=C(NC1(c2ccccc2)CC1)c1ccc(CN(Cc2ccccn2)S(=O)(=O)c2ccc(Cl)cc2)cc1`, the solubility in series [1] was below 10 µM. For the same compound, the intrinsic metabolic clearance (microsomal CLint) in [3] was 1260 µL/min/mg; in series [4], 257 µL/min/mg. Besides, the outcome in [2] was inactive.

For the compound `COc1ccc(S(=O)(=O)N(Cc2ccccc2)Cc2ccc(C(=O)NCC3CC3)cc2)cc1`, the solubility in [1] is below 10 µM. For the same compound, the outcome in series [2] was inactive.

For `O=C(NCCc1cccc([N+](=O)[O-])c1)c1ccc(CN(Cc2ccccc2)S(=O)(=O)c2ccc(Cl)cc2)cc1`, the solubility in series [1] was below 10 µM. For the same compound, the result in series [2] was inactive.

`CCOc1ccc(S(=O)(=O)N(Cc2ccccc2)Cc2ccc(C(=O)NCC3CC3)cc2)cc1` yielded a solubility in [1] below 10 µM. Besides, the outcome in series [2] was inactive.

The compound `O=S(=O)(c1ccc(Cl)cc1)N(Cc1ccc(Cl)cc1)Cc1ccc(-c2nnn[nH]2)cc1` showed a solubility in series [1] above 100 µM. For the same compound, in series [2], the result was inactive.

Turning to `O=S(=O)(c1ccc(Cl)cc1)N(Cc1ccc(-c2nnc(O)o2)cc1)Cc1ccccn1`, the result in series [2] was inactive.

As for `O=C(NCc1cccc(Cl)c1)c1ccc(CN(Cc2ccccn2)S(=O)(=O)c2ccc(Cl)cc2)cc1`, the solubility in series [1] is below 10 µM. The intrinsic clearance (microsomal CLint) in series [3] came out at 1190 µL/min/mg; in [4], 583 µL/min/mg. In addition, the result in series [2] was inactive.

For the compound `COc1ccc(S(=O)(=O)N(Cc2ccccc2)Cc2ccc(C(=O)NCc3ccccc3)cc2)cc1`, the solubility in series [1] is below 10 µM. For the same compound, in series [2], the outcome was inactive.

The compound `O=C(NCC1CC1)c1ccc(CN(Cc2ccccc2F)S(=O)(=O)c2ccc(Cl)cc2)cc1` gave a solubility in series [1] below 10 µM. Moreover, the outcome in series [2] was inactive.

`O=C(NCc1cccs1)c1ccc(CN(Cc2ccccc2)S(=O)(=O)c2ccc(Cl)cc2)cc1`: in series [1], the solubility is below 10 µM. For the same compound, the result in series [2] was inactive.

Take `O=C(NCC1CC1)c1ccc(CN(Cc2ccccc2)S(=O)(=O)c2ccc(Cl)cc2)cc1`: the solubility in [1] was below 10 µM. Moreover, the outcome in series [2] was inactive.

Regarding `N#Cc1ccc(S(=O)(=O)N(Cc2ccc(C(=O)O)c(F)c2)Cc2ccccn2)cc1`, in series [2], the result was inactive.

On to `COc1ccc(CN(Cc2ccc(-c3nnn[nH]3)cc2)S(=O)(=O)c2ccc(Cl)cc2)cc1`, for which, in series [1], the solubility is above 100 µM. For the same compound, the outcome in [2] was inactive.

With `COc1ccc(S(=O)(=O)N(Cc2ccccc2)Cc2ccc(C(=O)O)cc2)cc1`, the outcome in series [2] was inactive.

On to `O=C(NCC1CC1)c1ccc(CN(Cc2ccccc2)S(=O)(=O)c2ccc(OC(F)(F)F)cc2)cc1`, for which, in series [1], the solubility is below 10 µM. The result in series [2] was inactive.

In the case of `O=C(O)c1ccc(CN(Cc2ccccn2)S(=O)(=O)c2ccc(Cl)cc2)cc1F`, the outcome in series [2] was inactive.

As a reminder, the logP is a log measure of how a compound divides between an organic and an aqueous phase. Read a low logP as lower lipophilicity. The Papp is the rate of passage across a membrane or cell layer, normalised by area and donor concentration. For orientation: Ki means the equilibrium dissociation constant of an inhibitor or competing ligand from its target. In general, kinetic solubility refers to the concentration staying in solution when a stock, usually in DMSO, is diluted into the medium. As to `CC(=O)Nc1cccc(/C(C)=N\NC(=O)c2ccc(CN(Cc3ccccc3)S(=O)(=O)c3ccc(Cl)cc3)cc2)c1`, the Activity in series [5] is 1810 nM; in series [9], 99 nM; in series [11], 128 nM. Also, the Stability result in series [6] was “Unstable”. Moreover, the figures for the microsomal CLint in series [3] and in series [4] were 219 µL/min/mg and 92 µL/min/mg, respectively. This compound had a log partition coefficient (logP) in series [7] of 4.8. Moreover, the Papp in series [8] worked out at 0.1 ×10⁻⁶ cm/s. Also, the Ki in series [10] is 211 nM; in [13], 348 nM. In series [12], the solubility (kinetic) is 11.9 µM (≈ 7.01 µg/mL).

In series [1], `O=C(NCC1CC1)c1ccc(CN(Cc2ccccn2)S(=O)(=O)c2ccc(Cl)cc2)cc1` gave a solubility below 10 µM. The intrinsic clearance (microsomal CLint) in series [3] is 538 µL/min/mg; in series [4], 265 µL/min/mg. Further, the outcome in [2] was inactive.

Take `COc1cccc(CN(Cc2ccc(-c3nnn[nH]3)cc2)S(=O)(=O)c2ccc(Cl)cc2)c1`: in series [1], the solubility is above 100 µM. Moreover, the outcome in [2] was inactive.

In series [1], `N#Cc1ccc(S(=O)(=O)N(Cc2ccc(C(=O)NC3(c4ccccc4)CC3)cc2)Cc2ccccn2)cc1` displayed a solubility below 10 µM. For the same compound, the intrinsic clearance (microsomal CLint) in series [3] stood at 474 µL/min/mg; in [4], 435 µL/min/mg. For the same compound, the result in series [2] was inactive.

In turn, `N#Cc1ccc(S(=O)(=O)N(Cc2ccc(C(=O)NCC3CC3)cc2)Cc2ccccn2)cc1` yielded a solubility in series [1] below 10 µM. Further, the result in series [2] was inactive.

Turning to `O=C(O)c1ccc(CN(Cc2ccccc2F)S(=O)(=O)c2ccc(Cl)cc2)cc1F`, the microsomal CLint in series [3] was below 10 µL/min/mg. The outcome in [2] was inactive.

`O=C(NC1(c2ccccc2)CC1)c1ccc(CN(Cc2ccccc2)S(=O)(=O)c2ccc(Cl)cc2)cc1`: in series [1], the solubility was below 10 µM. For the same compound, the microsomal CLint was 507 µL/min/mg in series [3] and 211 µL/min/mg in series [4]. Further, the outcome in [2] was inactive.

As to `O=S(=O)(c1ccc(Cl)cc1)N(Cc1ccc(-c2nnn[nH]2)cc1)Cc1cccc(Cl)c1`, the solubility in series [1] is above 100 µM. Also, in series [2], the outcome was inactive.

The compound `O=S(=O)(c1ccc(Cl)cc1)N(Cc1ccc(-c2nnn[nH]2)c(F)c1)Cc1ccccn1` came in with a solubility in series [1] above 100 µM. In addition, the outcome in series [2] was inactive.

Consider `CC(C)(C)c1nc(CCN(Cc2ccc(-c3nnn[nH]3)cc2)S(=O)(=O)c2ccc(Cl)cc2)no1`, for which the solubility in series [1] is above 100 µM. The result in series [2] was inactive.

On to `O=S(=O)(c1ccc(Cl)cc1)N(Cc1ccc(F)cc1)Cc1ccc(-c2nnn[nH]2)cc1`, for which the solubility in series [1] is above 100 µM. Also, the outcome in series [2] was inactive.

On to `O=C(O)c1ccc(CN(Cc2ccccc2)S(=O)(=O)c2ccc(Cl)cc2)cc1`, for which the microsomal CLint in [3] was 20 µL/min/mg; in series [4] it was below 10 µL/min/mg. For the same compound, the result in series [2] was inactive.

Turning to `O=C(NC[C@@H]1CCCO1)c1ccc(CN(Cc2ccccc2)S(=O)(=O)c2ccc(Cl)cc2)cc1`, the solubility in series [1] was below 10 µM. The microsomal CLint in series [3] was found to be 1700 µL/min/mg; in series [4], 490 µL/min/mg. Moreover, the result in series [2] was inactive.

`O=S(=O)(c1ccc(Cl)cc1)N(Cc1ccc(-c2nnn[nH]2)c(F)c1)Cc1ccccc1F` came in with a solubility in series [1] above 100 µM. In addition, the intrinsic clearance (microsomal CLint) was 71 µL/min/mg in series [3] and below 10 µL/min/mg in series [4]. Further, the outcome in series [2] was inactive.

For `O=S(=O)(c1ccc(Cl)cc1)N(Cc1ccc(-c2nnn[nH]2)cc1)Cc1ccccc1F`, in series [1], the solubility is above 100 µM. The outcome in [2] was inactive.

Regarding `O=S(=O)(c1ccc(Cl)cc1)N(Cc1ccc(-c2nnn[nH]2)cc1)Cc1ccccn1`, the solubility in series [1] is above 100 µM. The intrinsic clearance (microsomal CLint) in [3] was 25 µL/min/mg; in series [4] it was below 10 µL/min/mg. For the same compound, the result in [2] was inactive.

In series [1], `O=C(NCC1CC1)c1ccc(CN(Cc2cccc(Cl)c2)S(=O)(=O)c2ccc(Cl)cc2)cc1` came in with a solubility below 10 µM. Moreover, the outcome in series [2] was inactive.

As for `O=S(=O)(c1ccc(Cl)cc1)N(CCc1cc2ccccc2cn1)Cc1ccc(-c2nnn[nH]2)cc1`, the solubility in series [1] is above 100 µM. Moreover, in series [2], the outcome was inactive.

The compound `N#Cc1ccc(S(=O)(=O)N(Cc2ccc(-c3nnn[nH]3)cc2)Cc2ccccn2)cc1` gave a solubility in series [1] above 100 µM. Further, the outcome in series [2] was inactive.
